Experimental data reported in ChEMBL document CHEMBL4350958, “Rational Design of Short Peptide Variants by Using Kunitzin-RE, an Amphibian-Derived Bioactivity Peptide, for Acquired Potent Broad-Spectrum Antimicrobial and Improved Therapeutic Potential of Commensalism Coinfection of Pathogens” (J Med Chem, 2019).

Columns and labels:
[1] = test system: Salmonella typhimurium; test: Bactericidal activity against Salmonella typhimurium ATCC 14028 incubated for 24 hrs followed by replating on agar plate and measured after overnight incubation; format: functional, Salmonella enterica subsp. enterica serovar Typhimurium; details: Salmonella enterica, ATCC 14028, 24 h; read-out: MBC>99.9
Procedure, shortened: (§1)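 Mid-log bacteria diluted in MHB to (0.5–1) × 10^5 CFU/mL and mixed 1:1 with peptide serially diluted in 0.2% BSA. After 24 h at 37 °C, 50 μL of each mixture was plated on agar and incubated overnight. MBC taken as the lowest concentration killing >99.9% of cells. At least three independent experiments, each with three technical replicates.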

[2] = test system: Staphylococcus aureus; test: Bactericidal activity against Staphylococcus aureus ATCC 25923 incubated for 24 hrs followed by replating on agar plate and measured after overnight incubation; format: functional; details: ATCC 25923, 24 h, read-out: MBC>99.9
Procedure, shortened: (§2)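 After the 24 h, 37 °C MHB microdilution MIC assay, 50 μL from each well was plated on agar and incubated overnight. MBC taken as lowest peptide concentration killing >99.9% of cells. At least three independent experiments, each with three technical replicates.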

[3] = test system: Escherichia coli; test: Antibacterial activity against Escherichia coli UB1005 measured after 24 hrs; format: functional; details: UB1005, 24 h
Procedure, shortened: (§3)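 Broth microdilution adapted from NCCLS. Mid-log bacteria were diluted in MHB to a final (0.5–1) × 10^5 CFU mL−1. Peptides were serially diluted in 0.2% BSA and mixed with an equal volume of cells. After 24 h at 37 °C, MIC was read at A492 as the lowest concentration inhibiting 95% of growth. At least three independent experiments, each with three technical replicates.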

[4] = test system: Candida albicans; test: Antifungal activity against Candida albicans cgmcc2.2086 measured after 48 hrs by broth microdilution method; format: functional; details: cgmcc2.2086, 48 h
Procedure, shortened: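 Modified CLSI M27-A2 microdilution. Yeast colonies were diluted in MOPS-buffered RPMI 1640 to a final (0.5–1) × 10^3 CFU mL−1 and mixed with an equal volume of peptide serially diluted in 0.2% BSA. After 48 h at 28 °C, MIC was read at A492 as the lowest concentration inhibiting 95% of growth. At least three independent experiments, each with three technical replicates.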

[5] = test system: Escherichia coli; test: Bactericidal activity against Escherichia coli K99 incubated for 24 hrs followed by replating on agar plate and measured after overnight incubation; format: functional; details: K99, 24 h, read-out: MBC>99.9; procedure, shortened: as §1
[6] = test system: Escherichia coli; test: Antibacterial activity against Escherichia coli ATCC 25922 measured after 24 hrs; format: functional; details: ATCC 25922, 24 h; procedure, shortened: as §3
[7] = Therapeutic index, ratio of MHC10 for hemolytic activity in human RBC to MIC95 against methicillin-resistant Staphylococcus aureus ATCC 43300; format: toxicity; details: human red blood cells (erythrocytes), read-out: TI
Procedure, shortened: (§4)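 Therapeutic index = MHC divided by MIC. MHC is the lowest concentration giving >10% lysis of human RBC (1 h, 37 °C, 1-128 µM, A576). MIC is 95% growth inhibition by broth microdilution: bacteria in MHB 24 h at 37 °C; Candida in MOPS-buffered RPMI 1640 at (0.5–1) × 10^3 CFU mL−1, 48 h at 28 °C.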

[8] = Therapeutic index, ratio of MHC10 for hemolytic activity in human RBC to MIC95 against Candida tropicalis cgmcc2.1975; format: toxicity; details: human red blood cells (erythrocytes), read-out: TI; procedure, shortened: as §4
[9] = test system: Staphylococcus epidermidis; test: Bactericidal activity against Staphylococcus epidermidis ATCC 12228 incubated for 24 hrs followed by replating on agar plate and measured after overnight incubation; format: functional; details: ATCC 12228, 24 h, read-out: MBC>99.9; procedure, shortened: as §1
[10] = test system: Salmonella typhimurium; test: Bactericidal activity against Salmonella typhimurium C7731 incubated for 24 hrs followed by replating on agar plate and measured after overnight incubation; format: functional, Salmonella enterica subsp. enterica serovar Typhimurium; details: Salmonella enterica, C7731, 24 h; read-out: MBC>99.9; procedure, shortened: as §1
[11] = Bactericidal activity against Salmonella pullorum ATCC 7913 incubated for 24 hrs followed by replating on agar plate and measured after overnight incubation; format: functional, Salmonella enterica subsp. enterica serovar Pullorum; details: Salmonella enterica, ATCC 7913, 24 h; read-out: MBC>99.9; procedure, shortened: as §1
[12] = test system: Candida albicans; test: Antifungal activity against Candida albicans cgmcc2.2086 measured after 48 hrs in presence of MgCl by broth microdilution method; format: functional; details: cgmcc2.2086, 48 h
[13] = Antibacterial activity against Salmonella pullorum ATCC 7913 measured after 24 hrs; format: functional, Salmonella enterica subsp. enterica serovar Pullorum; details: Salmonella enterica, ATCC 7913, 24 h; procedure, shortened: as §3
[14] = test system: Staphylococcus aureus; test: Antibacterial activity against Staphylococcus aureus ATCC 29213 measured after 18 to 24 hrs in presence of NaCl; format: functional
[15] = test system: Staphylococcus epidermidis; test: Antibacterial activity against Staphylococcus epidermidis ATCC 12228 measured after 24 hrs; format: functional; details: ATCC 12228, 24 h; procedure, shortened: as §3
[16] = test system: Staphylococcus aureus; test: Antibacterial activity against methicillin-resistant Staphylococcus aureus ATCC 43300 measured after 24 hrs; format: functional; details: ATCC 43300, 24 h
Procedure, shortened: (§5)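 Broth microdilution modified from NCCLS. Mid-log bacteria at (0.5–1) × 10^5 CFU mL−1 in MHB, mixed with peptides serially diluted in 0.2% BSA. Incubated 24 h at 37 °C, read at A492. MIC taken as lowest concentration giving 95% growth inhibition. At least three independent experiments, each with three technical replicates.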

[17] = test system: Staphylococcus aureus; test: Bactericidal activity against methicillin-resistant Staphylococcus aureus ATCC 43300 incubated for 24 hrs followed by replating on agar plate and measured after overnight incubation; format: functional; details: ATCC 43300, 24 h, read-out: MBC>99.9; procedure, shortened: as §2
[18] = test system: Staphylococcus aureus; test: Antibacterial activity against Staphylococcus aureus ATCC 29213 measured after 18 to 24 hrs in presence of CaCl2; format: functional
[19] = Therapeutic index, ratio of MHC10 for hemolytic activity in human RBC to MIC95 against Staphylococcus epidermidis ATCC 12228; format: toxicity; details: human red blood cells (erythrocytes), read-out: TI; procedure, shortened: as §4
[20] = Therapeutic index, ratio of MHC10 for hemolytic activity in human RBC to MIC95 against Staphylococcus aureus ATCC 29213; format: toxicity; details: human red blood cells (erythrocytes), read-out: TI; procedure, shortened: as §4
[21] = test system: Escherichia coli; test: Antibacterial activity against Escherichia coli ATCC 25922 measured after 18 to 24 hrs in presence of CaCl2; format: functional
[22] = test system: Staphylococcus aureus; test: Antibacterial activity against Staphylococcus aureus ATCC 29213 measured after 24 hrs; format: functional; details: ATCC 29213, 24 h; procedure, shortened: as §5
[23] = test system: Staphylococcus aureus; test: Bactericidal activity against Staphylococcus aureus ATCC 29213 incubated for 24 hrs followed by replating on agar plate and measured after overnight incubation; format: functional; details: ATCC 29213, 24 h, read-out: MBC>99.9; procedure, shortened: as §2
[24] = Cytotoxicity against mouse RAW264.7 cells assessed as cell viability at 2 to 64 uM measured after 18 to 24 hrs by MTT assay relative to control; format: cell-based; details: RAW264.7 cells, read-out: Activity
Procedure, shortened: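 MTT assay: RAW264.7 cells seeded at 1.0–2.0×10^4 per well and exposed to peptide (2–64 µM) for 18–24 h at 37 °C in 5% CO2. MTT (0.5 mg/mL) added for 4 h, formazan dissolved in DMSO, read at 570 nm. At least three independent experiments with triplicate wells.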

[25] = test system: Escherichia coli; test: Antibacterial activity against Escherichia coli ATCC 25922 measured after 18 to 24 hrs in presence of MgCl2; format: functional

Substance	MBC [1]	MBC [2]	MIC95 [3]	MIC95 [4]	MBC [5]	MIC95 [6]	selectivity ratio [7]	selectivity ratio [8]	MBC [9]	MBC [10]	MBC [11]	MIC95 [12]	MIC95 [13]	MIC95 [14]	MIC95 [15]	MIC95 [16]	MBC [17]	MIC95 [18]	selectivity ratio [19]	selectivity ratio [20]	other results
H-AARIILRWRFR-NH2	4 µM	4 µM	4 µM	8 µM	4 µM	4 µM	215	50.8	4 µM	4 µM	4 µM	16 µM	2 µM	4 µM	1 µM	1 µM	1 µM	2 µM	215	215	MIC95 [21]: 4 µM; MIC95 [22]: 1 µM; MBC [23]: 2 µM; viability at up to 64 µM [24]: 90 to 100%; MIC95 [25]: 4 µM
H-AARIILRTRFR-NH2	32 µM	32 µM	4 µM	128 µM	8 µM	8 µM	16	4	32 µM	32 µM	16 µM	> 128 µM	8 µM	> 128 µM	16 µM	16 µM	32 µM	64 µM	16	16	MIC95 [21]: > 128 µM; MIC95 [22]: 16 µM; MBC [23]: 32 µM; viability at up to 64 µM [24]: 90 to 100%; MIC95 [25]: 128 µM
H-AARIILRWFRR-NH2	8 µM	8 µM	2 µM	8 µM	4 µM	2 µM	53.8	50.8	4 µM	8 µM	8 µM	16 µM	4 µM	32 µM	2 µM	8 µM	8 µM	8 µM	53.8	53.8	MIC95 [21]: 4 µM; MIC95 [22]: 4 µM; MBC [23]: 8 µM; viability at up to 64 µM [24]: 90 to 100%; MIC95 [25]: 2 µM
H-AARIILRFRFR-NH2	8 µM	4 µM	4 µM	8 µM	4 µM	8 µM	128	50.8	4 µM	8 µM	8 µM	16 µM	4 µM	32 µM	2 µM	2 µM	4 µM	4 µM	128	128	MIC95 [21]: 32 µM; MIC95 [22]: 2 µM; MBC [23]: 4 µM; viability at up to 64 µM [24]: 90 to 100%; MIC95 [25]: 32 µM
H-AARIILRIRFR-NH2	4 µM	4 µM	4 µM	8 µM	4 µM	4 µM	64	25.4	4 µM	8 µM	4 µM	16 µM	2 µM	8 µM	2 µM	2 µM	4 µM	16 µM	64	64	MIC95 [21]: 32 µM; MIC95 [22]: 2 µM; MBC [23]: 4 µM; viability at up to 64 µM [24]: 90 to 100%; MIC95 [25]: 16 µM
